# According to ChEMBL document CHEMBL1155278, “3,4-Diaryl-isoxazoles and -imidazoles as potent dual inhibitors of p38alpha mitogen activated protein kinase and casein kinase 1delta” (J Med Chem, 2009):
# Columns and labels:
# [1] = target: Ribosomal protein S6 kinase beta-1 (Homo sapiens) (UniProt P23443); assay: Inhibition of S6K1 assessed as residual activity at 0.1 uM by Cherenkov counting relative to control in presence of 20 uM ATP
# Summary of the method: (§1)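 Single-concentration screen at 0.1 μM in a 76-kinase panel. ATP for each kinase was set near its Km for ATP. Residual activity is given as a percentage of control assays without compound, mean of n = 3 ± SD.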
# [2] = target: Casein kinase I isoform epsilon (Homo sapiens, UniProt P49674); assay: Inhibition of recombinant CK1epsilon by Cherenkov counting in presence of 20 uM ATP
# [3] = target: Myosin light chain kinase, smooth muscle (Homo sapiens) (UniProt Q15746); assay: Inhibition of smooth muscle MLCK assessed as residual activity at 0.1 uM by Cherenkov counting relative to control in presence of 50 uM ATP; summary of the method: as §1
# [4] = target: Homeodomain-interacting protein kinase 2 (Homo sapiens) (UniProt Q9H2X6); assay: Inhibition of HIPK2 assessed as residual activity at 0.1 uM by Cherenkov counting relative to control in presence of 5 uM ATP
# Summary of the method: (§2)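 Single-concentration screen at 0.1 µM across a panel of 76 protein kinases. Each kinase was run at an ATP concentration approximating its ATP Km. Results are % mean residual activity versus control assays without compound (n = 3 ± SD).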
# [5] = target: Calcium/calmodulin-dependent protein kinase kinase 2 (Homo sapiens) (UniProt Q96RR4); assay: Inhibition of CAMKKbeta assessed as residual activity at 0.1 uM by Cherenkov counting relative to control; summary of the method: as §2
# [6] = target: T1, Inhibitor of nuclear factor kappa-B kinase subunit epsilon (Homo sapiens) (UniProt Q14164); assay: Inhibition of IKKepsilon assessed as residual activity at 10 uM by Cherenkov counting relative to control in presence of 50 uM ATP
# T1 sequence (whole entry): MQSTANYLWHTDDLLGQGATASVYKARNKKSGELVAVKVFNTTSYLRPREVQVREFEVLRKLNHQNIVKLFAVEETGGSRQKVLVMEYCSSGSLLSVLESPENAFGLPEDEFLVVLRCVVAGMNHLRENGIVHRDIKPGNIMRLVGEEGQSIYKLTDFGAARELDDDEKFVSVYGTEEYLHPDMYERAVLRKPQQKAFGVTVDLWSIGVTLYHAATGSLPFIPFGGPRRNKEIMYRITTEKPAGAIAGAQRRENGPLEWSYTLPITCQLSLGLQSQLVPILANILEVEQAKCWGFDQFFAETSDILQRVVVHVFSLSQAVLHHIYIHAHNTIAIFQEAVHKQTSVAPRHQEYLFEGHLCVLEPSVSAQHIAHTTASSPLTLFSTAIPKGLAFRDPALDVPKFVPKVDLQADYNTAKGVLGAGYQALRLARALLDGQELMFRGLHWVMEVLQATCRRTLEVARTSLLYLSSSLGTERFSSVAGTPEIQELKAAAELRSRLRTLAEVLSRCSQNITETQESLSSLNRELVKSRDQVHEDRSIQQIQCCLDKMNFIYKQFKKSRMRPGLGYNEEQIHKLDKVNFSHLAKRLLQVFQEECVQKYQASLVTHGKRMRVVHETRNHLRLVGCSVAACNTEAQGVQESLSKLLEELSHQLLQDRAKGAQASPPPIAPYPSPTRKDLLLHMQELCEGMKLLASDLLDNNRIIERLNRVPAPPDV
# [7] = target: Dual specificity tyrosine-phosphorylation-regulated kinase 1A (Homo sapiens) (UniProt Q13627); assay: Inhibition of DYRK1A assessed as residual activity at 10 uM by Cherenkov counting relative to control in presence of 50 uM ATP
# Summary of the method: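 Single-point profiling at 10 µM in a panel of 78 protein kinases. Kinase activity is expressed as a percentage relative to control assays without compound.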
# [8] = target: Serine/threonine-protein kinase PAK 6 (Homo sapiens) (UniProt Q9NQU5); assay: Inhibition of PAK6 assessed as residual activity at 10 uM by Cherenkov counting relative to control in presence of 20 uM ATP
# [9] = target: T2, Serine/threonine-protein kinase TBK1 (Homo sapiens) (UniProt Q9UHD2); assay: Inhibition of TBK1 assessed as residual activity at 10 uM by Cherenkov counting relative to control in presence of 50 uM ATP
# T2 sequence (whole entry): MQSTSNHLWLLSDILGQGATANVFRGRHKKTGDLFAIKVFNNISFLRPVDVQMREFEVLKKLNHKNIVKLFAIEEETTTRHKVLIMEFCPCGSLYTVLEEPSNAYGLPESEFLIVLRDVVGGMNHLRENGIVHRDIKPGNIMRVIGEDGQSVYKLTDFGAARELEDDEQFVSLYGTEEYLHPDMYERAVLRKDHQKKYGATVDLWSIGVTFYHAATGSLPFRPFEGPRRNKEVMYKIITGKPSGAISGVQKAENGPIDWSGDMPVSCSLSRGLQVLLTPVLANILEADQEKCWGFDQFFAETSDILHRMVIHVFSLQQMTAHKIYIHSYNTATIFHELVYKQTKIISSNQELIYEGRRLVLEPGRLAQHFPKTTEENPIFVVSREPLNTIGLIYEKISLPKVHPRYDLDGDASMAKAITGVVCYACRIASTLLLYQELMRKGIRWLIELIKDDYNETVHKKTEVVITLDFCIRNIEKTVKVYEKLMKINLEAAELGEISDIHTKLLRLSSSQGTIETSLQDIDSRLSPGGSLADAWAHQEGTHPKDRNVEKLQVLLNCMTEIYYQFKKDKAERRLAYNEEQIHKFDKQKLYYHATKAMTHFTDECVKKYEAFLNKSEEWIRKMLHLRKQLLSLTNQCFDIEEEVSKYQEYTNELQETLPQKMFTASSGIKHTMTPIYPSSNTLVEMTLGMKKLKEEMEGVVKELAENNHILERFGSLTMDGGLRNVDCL
# Summary of the method: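 Single-concentration profiling at 10 μM in a 78-kinase panel. Kinase activity is expressed as a percentage of control assays run without compound.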
# Sequence of Calcium/calmodulin-dependent protein kinase kinase 2 (Homo sapiens) (Q96RR4 2-588 limits assumed): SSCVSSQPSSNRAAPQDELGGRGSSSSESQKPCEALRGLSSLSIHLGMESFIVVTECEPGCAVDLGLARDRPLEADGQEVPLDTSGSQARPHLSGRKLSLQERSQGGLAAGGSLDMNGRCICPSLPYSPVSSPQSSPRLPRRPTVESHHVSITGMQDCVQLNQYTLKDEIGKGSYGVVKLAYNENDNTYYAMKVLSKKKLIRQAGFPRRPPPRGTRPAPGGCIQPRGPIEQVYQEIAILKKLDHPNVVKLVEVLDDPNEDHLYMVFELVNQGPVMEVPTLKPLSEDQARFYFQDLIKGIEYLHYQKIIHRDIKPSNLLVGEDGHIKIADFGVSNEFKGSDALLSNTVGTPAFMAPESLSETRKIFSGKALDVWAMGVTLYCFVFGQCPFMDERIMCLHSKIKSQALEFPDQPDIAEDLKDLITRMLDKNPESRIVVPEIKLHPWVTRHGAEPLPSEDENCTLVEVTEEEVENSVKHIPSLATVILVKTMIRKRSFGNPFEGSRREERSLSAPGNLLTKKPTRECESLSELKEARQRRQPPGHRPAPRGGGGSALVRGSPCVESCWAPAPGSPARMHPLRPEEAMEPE
# Sequence of Ribosomal protein S6 kinase beta-1 (Homo sapiens) (P23443 whole entry, looked up): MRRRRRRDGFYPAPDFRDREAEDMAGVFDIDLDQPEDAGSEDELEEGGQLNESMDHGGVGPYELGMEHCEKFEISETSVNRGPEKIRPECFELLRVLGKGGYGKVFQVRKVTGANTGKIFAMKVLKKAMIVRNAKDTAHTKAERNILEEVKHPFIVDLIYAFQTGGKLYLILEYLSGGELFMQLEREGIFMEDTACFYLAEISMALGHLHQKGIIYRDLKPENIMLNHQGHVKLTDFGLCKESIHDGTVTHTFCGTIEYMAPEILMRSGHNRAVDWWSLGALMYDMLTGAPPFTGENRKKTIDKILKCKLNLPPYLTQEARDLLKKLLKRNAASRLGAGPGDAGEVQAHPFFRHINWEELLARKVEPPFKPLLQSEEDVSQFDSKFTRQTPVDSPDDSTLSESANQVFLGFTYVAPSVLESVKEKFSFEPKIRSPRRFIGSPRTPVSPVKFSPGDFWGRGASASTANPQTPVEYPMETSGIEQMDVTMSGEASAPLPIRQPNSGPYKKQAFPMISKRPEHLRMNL
# Sequence of Casein kinase I isoform epsilon (P49674 whole entry, canonical isoform): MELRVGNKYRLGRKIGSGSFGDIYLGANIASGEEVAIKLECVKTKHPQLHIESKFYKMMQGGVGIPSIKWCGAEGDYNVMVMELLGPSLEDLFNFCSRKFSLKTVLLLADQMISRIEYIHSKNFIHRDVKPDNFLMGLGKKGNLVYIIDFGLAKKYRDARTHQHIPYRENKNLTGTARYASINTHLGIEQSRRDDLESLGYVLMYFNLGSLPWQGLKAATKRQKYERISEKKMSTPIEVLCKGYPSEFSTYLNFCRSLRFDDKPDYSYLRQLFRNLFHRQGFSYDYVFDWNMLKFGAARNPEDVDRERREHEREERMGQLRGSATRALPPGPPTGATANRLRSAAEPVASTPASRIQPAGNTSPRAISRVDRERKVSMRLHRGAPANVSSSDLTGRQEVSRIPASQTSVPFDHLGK
# Sequence of Myosin light chain kinase, smooth muscle (Homo sapiens) (Q15746 whole entry): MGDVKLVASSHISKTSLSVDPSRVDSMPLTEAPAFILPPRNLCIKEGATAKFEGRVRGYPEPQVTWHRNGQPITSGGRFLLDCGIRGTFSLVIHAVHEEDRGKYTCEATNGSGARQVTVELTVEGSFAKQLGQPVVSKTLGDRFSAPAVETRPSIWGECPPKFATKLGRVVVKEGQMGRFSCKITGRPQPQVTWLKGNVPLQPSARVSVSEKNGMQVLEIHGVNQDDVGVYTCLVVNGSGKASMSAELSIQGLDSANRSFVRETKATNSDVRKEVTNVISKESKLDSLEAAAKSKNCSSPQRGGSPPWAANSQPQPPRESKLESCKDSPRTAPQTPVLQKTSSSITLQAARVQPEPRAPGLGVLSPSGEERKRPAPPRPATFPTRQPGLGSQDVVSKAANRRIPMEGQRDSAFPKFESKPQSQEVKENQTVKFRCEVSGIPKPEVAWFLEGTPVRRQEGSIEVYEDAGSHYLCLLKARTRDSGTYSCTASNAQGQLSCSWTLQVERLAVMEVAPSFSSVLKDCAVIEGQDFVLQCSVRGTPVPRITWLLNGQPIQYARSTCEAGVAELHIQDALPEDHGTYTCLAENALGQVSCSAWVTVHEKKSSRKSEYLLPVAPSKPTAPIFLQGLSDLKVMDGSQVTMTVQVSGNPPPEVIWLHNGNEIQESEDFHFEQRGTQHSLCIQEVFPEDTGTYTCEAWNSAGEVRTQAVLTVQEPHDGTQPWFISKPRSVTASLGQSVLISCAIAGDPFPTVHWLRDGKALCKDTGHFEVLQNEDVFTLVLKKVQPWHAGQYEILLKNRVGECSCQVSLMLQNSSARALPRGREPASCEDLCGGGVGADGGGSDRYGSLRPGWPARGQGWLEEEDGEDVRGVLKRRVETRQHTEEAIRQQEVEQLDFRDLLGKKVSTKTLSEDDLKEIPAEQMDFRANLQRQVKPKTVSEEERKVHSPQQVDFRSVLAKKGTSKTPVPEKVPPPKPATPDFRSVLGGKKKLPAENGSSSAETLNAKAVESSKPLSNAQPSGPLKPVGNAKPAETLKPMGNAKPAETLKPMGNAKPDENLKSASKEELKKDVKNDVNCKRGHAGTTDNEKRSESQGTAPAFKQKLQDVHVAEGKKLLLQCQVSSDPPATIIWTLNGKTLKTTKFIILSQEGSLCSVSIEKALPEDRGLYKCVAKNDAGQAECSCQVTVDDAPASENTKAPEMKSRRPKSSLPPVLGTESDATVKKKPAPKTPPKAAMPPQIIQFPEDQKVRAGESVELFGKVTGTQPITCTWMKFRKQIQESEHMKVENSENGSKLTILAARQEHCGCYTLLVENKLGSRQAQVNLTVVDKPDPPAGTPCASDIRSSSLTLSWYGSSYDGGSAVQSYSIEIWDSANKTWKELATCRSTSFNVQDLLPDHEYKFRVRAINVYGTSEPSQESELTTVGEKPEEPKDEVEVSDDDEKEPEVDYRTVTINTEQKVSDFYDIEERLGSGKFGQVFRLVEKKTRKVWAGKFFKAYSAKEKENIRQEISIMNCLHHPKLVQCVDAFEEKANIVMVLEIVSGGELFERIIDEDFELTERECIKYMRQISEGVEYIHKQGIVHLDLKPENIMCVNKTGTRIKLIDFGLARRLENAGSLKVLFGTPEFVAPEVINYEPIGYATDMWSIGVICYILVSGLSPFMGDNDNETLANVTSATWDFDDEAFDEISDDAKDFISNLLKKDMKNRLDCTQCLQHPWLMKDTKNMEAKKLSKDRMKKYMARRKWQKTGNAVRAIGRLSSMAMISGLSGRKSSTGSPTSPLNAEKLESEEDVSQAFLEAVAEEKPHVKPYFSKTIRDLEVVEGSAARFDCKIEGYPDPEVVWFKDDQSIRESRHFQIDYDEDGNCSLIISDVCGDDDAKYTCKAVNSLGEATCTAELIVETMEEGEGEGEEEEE
# Sequence of Serine/threonine-protein kinase PAK 6 (Homo sapiens) (Q9NQU5 whole entry, looked up): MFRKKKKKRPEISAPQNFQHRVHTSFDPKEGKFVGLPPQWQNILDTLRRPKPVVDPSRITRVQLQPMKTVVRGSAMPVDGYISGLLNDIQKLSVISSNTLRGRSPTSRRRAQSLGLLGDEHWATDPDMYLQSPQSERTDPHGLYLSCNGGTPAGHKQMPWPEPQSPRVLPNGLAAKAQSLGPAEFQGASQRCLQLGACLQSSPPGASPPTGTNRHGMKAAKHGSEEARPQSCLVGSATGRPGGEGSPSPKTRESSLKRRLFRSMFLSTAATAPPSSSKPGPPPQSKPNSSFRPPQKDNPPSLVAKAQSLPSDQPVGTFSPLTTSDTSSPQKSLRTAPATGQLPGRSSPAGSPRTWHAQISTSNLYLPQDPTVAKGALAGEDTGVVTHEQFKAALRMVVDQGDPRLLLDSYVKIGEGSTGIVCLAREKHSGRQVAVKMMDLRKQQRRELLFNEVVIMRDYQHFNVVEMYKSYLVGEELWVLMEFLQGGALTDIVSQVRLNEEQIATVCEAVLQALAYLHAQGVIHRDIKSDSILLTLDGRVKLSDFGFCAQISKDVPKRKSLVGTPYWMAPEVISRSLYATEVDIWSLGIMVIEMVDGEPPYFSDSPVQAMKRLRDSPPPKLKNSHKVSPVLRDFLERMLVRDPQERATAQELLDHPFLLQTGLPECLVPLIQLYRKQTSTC
SMILES,Activity [1] [%],IC50 [2] [nM],Activity [3] [%],Activity [4] [%],Activity [5] [%],Activity [6] [%],Activity [7] [%],Activity [8] [%],Activity [9] [%]
COc1ccc(/C=C/C(=O)Nc2cc(-c3[nH]c(SC)nc3-c3ccc(F)cc3)ccn2)c(OC)c1,67,73,82,94,88,,,,
COc1ccc(/C=C/C(=O)Nc2cc(-c3[nH]c([S+](C)[O-])nc3-c3ccc(F)cc3)ccn2)c(OC)c1 (stereo not drawn),74,447,93,104,92,,,,
CC(C)c1noc(-c2ccc(F)cc2)c1-c1ccncc1,,,,,,71,95,102,80
CC(C)c1onc(-c2ccc(F)cc2)c1-c1ccncc1,,,,,,81,100,100,90
